# Data reported in publication PMC7048620 (Nature microbiology, 2020).
# Like-named read-outs stand apart in the source and are kept apart here.
# T1: FtsZ-FtsA co-filaments (Escherichia coli, UniProt P0A9A6+P0ABH0)
# T1 sequence (P0ABH0 1-420): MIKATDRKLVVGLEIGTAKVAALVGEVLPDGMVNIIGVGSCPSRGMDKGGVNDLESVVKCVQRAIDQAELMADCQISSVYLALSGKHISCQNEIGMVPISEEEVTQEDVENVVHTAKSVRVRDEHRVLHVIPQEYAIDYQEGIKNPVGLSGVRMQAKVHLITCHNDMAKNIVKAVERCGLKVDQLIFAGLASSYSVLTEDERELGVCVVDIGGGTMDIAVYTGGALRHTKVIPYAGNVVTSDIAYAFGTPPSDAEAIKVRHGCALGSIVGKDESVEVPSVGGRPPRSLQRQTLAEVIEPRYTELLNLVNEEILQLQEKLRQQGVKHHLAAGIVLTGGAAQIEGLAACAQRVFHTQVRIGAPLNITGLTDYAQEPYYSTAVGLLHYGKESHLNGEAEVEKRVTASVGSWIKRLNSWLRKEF
# T1 sequence (P0A9A6 1-383 partner): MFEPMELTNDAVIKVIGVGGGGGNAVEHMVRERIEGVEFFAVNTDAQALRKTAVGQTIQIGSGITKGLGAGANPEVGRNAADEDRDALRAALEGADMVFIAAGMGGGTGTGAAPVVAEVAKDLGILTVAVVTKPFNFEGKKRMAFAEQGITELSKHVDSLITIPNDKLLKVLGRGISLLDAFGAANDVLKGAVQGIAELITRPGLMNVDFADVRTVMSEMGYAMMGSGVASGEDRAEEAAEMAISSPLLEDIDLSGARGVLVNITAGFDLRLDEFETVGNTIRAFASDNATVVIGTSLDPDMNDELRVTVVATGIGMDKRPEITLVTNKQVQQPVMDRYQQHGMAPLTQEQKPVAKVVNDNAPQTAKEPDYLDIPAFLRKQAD
# T2: FtsA (Escherichia coli, UniProt P0ABH0)
# T2 sequence (P0ABH0 1-420): T1 sequence (P0ABH0 1-420)
# T3: FtsA (E. coli, UniProt P0ABH0 1-420)
# T3 sequence: T1 sequence (P0ABH0 1-420)
# B1: Full-length FtsN (His6) (natural protein)
# chain: MAQRDYVRRSQPAPSRRKKSTSRKKQRNLPAVSPAMVAIAAAVLVTFIGGLYFITHHKKEESETLQSQKVTGNGLPPKPEERWRYIKELESRQPGVRAPTEPSAGGEVKTPEQLTPEQRQLLEQMQADMRQQPTQLVEVPWNEQTPEQRQQTLQRQRQAQQLAEQQRLAQQSRTTEQSWQQQTRTSQAAPVQAQPRQSKPASSQQPYQDLLQTPAHTTAQSKPQQAAPVARAADAPKPTAEKKDERRWMVQCGSFRGAEQAETVRAQLAFEGFDSKITTNNGWNRVVIGPVKGKENADSTLNRLKMAGHTNCIRLAAGG
# B2: FtsZ (natural protein)
# chain: T1 sequence (P0A9A6 1-383 partner)
# What was measured:
# FtsZ-FtsA co-filaments [1] = target: T1, FtsZ-FtsA co-filaments; test: FRAP on supported lipid membranes; conditions: mean±SD
# In short: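 Treadmilling patterns were formed on supported lipid membranes with 0.2 mol-% tris-Ni-NTA or 1 mol-% mono-Ni-NTA, using FtsA (0.45-0.6 μM) and FtsZ (1.5-1.8 μM) in 50 mM Tris-HCl pH 7.4, 150 mM KCl, 5 mM MgCl2 with 4 mM ATP/4 mM GTP. His-tagged FtsN cytoplasmic peptide went onto tris-Ni-NTA membranes. A ~15 μm x 15 μm area was bleached and imaged at 2 s/frame; a mono-exponential fit gave the half-time.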
# FtsZ-FtsA co-filaments [2] = target: T1, FtsZ-FtsA co-filaments; test: Single molecule diffusion and confinement time analysis on supported bilayers; conditions: Cy5-labelled single molecules in presence of Alexa488-FtsZ pattern, Gaussian fit
# In short: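 FtsA (0.45-0.6 μM) and FtsZ (1.5-1.8 μM) with 4 mM ATP/GTP formed steady-state patterns on supported membranes. Unlabelled His-tagged FtsN cytoplasmic peptide (1 μM) was added from solution with 10-20 pM Cy5-labelled peptide (wild-type or variant). TIRF tracking ran at 10 Hz. Diffusion-coefficient density distributions were fitted with a Gaussian (FtsZ, FtsA) or a double Gaussian (FtsN).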
# [3] = Sedimentation velocity analytical ultracentrifugation; format: physicochemical, Escherichia coli
# In short: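 Full-length FtsN was loaded at 9-20 μM and read by Rayleigh interference and 280 nm absorbance. Alexa488-FtsA was loaded at 4 μM and read at 495 nm. c(s) distributions came from least-squares boundary modelling.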
# [4] = target: FtsZ-FtsA co-filaments on supported lipid membranes (E. coli) (UniProt P0A9A6); test: single-molecule tracking by TIRF microscopy on supported lipid bilayers
# [5] = target: FtsZ-FtsA co-filaments on supported lipid membranes (E. coli) (UniProt P0A9A6); test: TIRF microscopy of purified proteins on supported lipid bilayers
# FtsA [6] = target: T2, FtsA; format: binding; conditions: MST
# FtsA [7] = target: T3, FtsA; test: MST
# FtsA [8] = target: T3, FtsA; test: MST; remark: listed apart in the source
# [9] = target: the molecule itself; test: single-molecule tracking by TIRF microscopy on supported lipid bilayers
# FtsA [10] = target: T3, FtsA; test: TIRF microscopy of purified proteins on supported lipid bilayers
molecule,measurement,setting,value
"CCCCCCCC/C=C\CCCCCCCC(=O)OC[C@H](COP(=O)(O)OCCNS(=O)(=O)c1ccc(-c2c3ccc(=[N+](CC)CC)cc-3oc3cc(N(CC)CC)ccc23)c(S(=O)(=O)[O-])c1)OC(=O)CCCCCCC/C=C\CCCCCCCC [rhodamine-PE, 1,2-dioleoyl-sn-glycero-3-phosphoethanolamine-N-(lissaminerhodamine B sulfonyl)]","half-time of fluorescence recovery Ƭ0.5, + FtsA/Z",FtsZ-FtsA co-filaments [1]; after FtsA and FtsZ added,17.7 ± 0.2 s
same,"half-time of fluorescence recovery Ƭ0.5, alone",FtsZ-FtsA co-filaments [1]; without FtsA and FtsZ,12.8 ± 3.4 s
"FtsA: E. coli FtsA (UP P0ABH0), membrane anchor of FtsZ, purified",diffusion coefficient (Dcoef) of single trajectories,FtsZ-FtsA co-filaments [2],0.0016 ± 0.0003 μm^2/s
same,"sedimentation coefficient, main peak","[3]; AlexaFluor488-FtsA in the absence of FtsN, n=2",~ 2 S
"FtsN_(cyto)His, cytoplasmic peptide of FtsN",confinement time,[4],0.41 s
same,frequency of confinement events relative to FtsN (cyto-DDEE)His,[4],3 fold
same,colocalization efficiency with FtsZ (Pearson correlation coefficient),[5],0.62
"FtsZ: E. coli tubulin-related GTPase FtsZ (UP P0A9A6), purified, fluorescently labelled",diffusion coefficient (Dcoef) of single trajectories,FtsZ-FtsA co-filaments [2],below 1x10^-4 μm^2/s
B1,interaction with FtsA at high salt,FtsA [6]; 300 mM KCl,significantly weaker
same,interaction with FtsA in solution,"FtsA [6]; Alexa647-FtsA titrated with peptide or protein, n=3",Binding was observed
same,"sedimentation coefficient, second main peak","[3]; 16 μM in 3.72 mM DDM, Raleigh interference, n=3, compatible with dimers",5.2 ± 0.1 S
same,"sedimentation coefficient, first main peak","[3]; 16 μM in 3.72 mM DDM, Raleigh interference, n=3, compatible with monomers",4.1 ± 0.1 S
same,Kd,FtsA [7],734 ± 23 nM
same,Kd,FtsA [8],250 ± 51 nM
B2,binding result,[9],binds
same,binding result,FtsA [10],binds
